Screens deposited in PubChem by several laboratories.
Compounds with a hit are over-represented: about 3.6% of the library has one in this group of screens.
STAT3 act: STAT3 signaling activation; U3A cells, IL-6 STAT3-luciferase reporter, luminescence; 100% = signal with IL-6 EC80 alone; 190,000 compounds, 0.91% hits; activation (% of control), % at 5.6 µM;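 active = activation above the screen-wide mean of compound activation plus 3 SD, cut at about 130% in these data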
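Material: STAT3-luciferase reporter U3A cells; Probe or stimulus: IL-6 (33 ng/mL); Incubation: compound pre-incubation 1 h before IL-6, then 6 h stimulation at 37 °C; Technique: luminescence from STAT3-driven luciferase reporter; Evaluation: % activation versus median of IL-6-stimulated wells; Controls: IL-6-only high control.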
PERK inhibitor: inhibitors of human PERK kinase. 220,000 compounds, 0.17% hits. CHO PERK-DD fusion, SEAP luminescence translation reporter. Q9NZJ5. inhibition, % at 5.6 µM;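 active = inhibition above the mean inhibition of all tested compounds plus 3 SD, set separately per screening campaign, cut at about 2.9% in these data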;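 note: PERK kinase domain activated by AP20187 dimerizer at 100 nM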
Target sequence (Q9NZJ5 whole entry, looked up, the tested form may be a part): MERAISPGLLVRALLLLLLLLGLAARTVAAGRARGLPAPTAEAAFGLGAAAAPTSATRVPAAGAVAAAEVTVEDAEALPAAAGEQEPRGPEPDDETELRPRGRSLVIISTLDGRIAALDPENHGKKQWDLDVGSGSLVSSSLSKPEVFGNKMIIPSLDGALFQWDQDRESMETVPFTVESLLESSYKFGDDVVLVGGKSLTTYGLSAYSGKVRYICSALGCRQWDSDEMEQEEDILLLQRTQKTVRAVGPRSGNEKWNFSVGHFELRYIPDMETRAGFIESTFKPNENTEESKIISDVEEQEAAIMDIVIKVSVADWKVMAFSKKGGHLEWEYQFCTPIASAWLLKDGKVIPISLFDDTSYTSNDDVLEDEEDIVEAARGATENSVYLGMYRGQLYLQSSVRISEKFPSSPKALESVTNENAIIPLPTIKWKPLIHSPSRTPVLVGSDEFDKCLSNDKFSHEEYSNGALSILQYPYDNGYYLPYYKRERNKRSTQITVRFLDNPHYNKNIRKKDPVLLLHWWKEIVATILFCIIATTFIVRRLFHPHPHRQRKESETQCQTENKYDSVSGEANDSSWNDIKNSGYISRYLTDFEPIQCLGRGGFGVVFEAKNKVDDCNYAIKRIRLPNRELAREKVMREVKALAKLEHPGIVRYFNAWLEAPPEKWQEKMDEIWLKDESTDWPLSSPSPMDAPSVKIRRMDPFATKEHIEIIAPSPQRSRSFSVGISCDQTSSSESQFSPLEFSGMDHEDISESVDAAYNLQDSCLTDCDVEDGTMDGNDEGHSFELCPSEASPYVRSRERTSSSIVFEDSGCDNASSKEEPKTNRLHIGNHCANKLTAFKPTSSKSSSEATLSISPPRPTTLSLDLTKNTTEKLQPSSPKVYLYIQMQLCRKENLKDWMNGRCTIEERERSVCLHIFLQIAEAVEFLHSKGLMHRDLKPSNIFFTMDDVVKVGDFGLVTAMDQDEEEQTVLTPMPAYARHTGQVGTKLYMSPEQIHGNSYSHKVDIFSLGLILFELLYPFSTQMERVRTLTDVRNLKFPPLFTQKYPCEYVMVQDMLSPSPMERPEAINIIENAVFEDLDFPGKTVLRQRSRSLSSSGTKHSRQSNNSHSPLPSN
Hsp70 act: Hsp70 transcriptional activation, primary screen | HeLa Hsp70 promoter luciferase reporter, luminescence; scaled: vehicle 0, proteasome-inhibitor control 100% | activation, % at 10 µM | 200,000 compounds, 0.04% hits;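 active = activation above the mean across all tested compounds plus 3 SD, cutoff set per campaign, cut at about 5.5% in these data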
PolyA inhibitor: yeast polyadenylation inhibition; S. cerevisiae SKY197-pL101 polyadenylation reporter, beta-gal luminescence; efflux-impaired pdr1/pdr3 knockout yeast; score 100 = 6 SD above DMSO; activity score, % at 12 µM; 300,000 compounds, 0.02% hits;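 active = lowest replicate activity score at least 50, where 100 means six control SD above control mean; inconclusive = lowest score under 50 but half or more replicates reach 50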;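 note: yeast exposed to compound for 9 h at 30 °C; higher score means more reporter readthrough which indicates perturbed polyadenylation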
HSF1 inh: HSF1 inhibition; NIH3T3-HGL HSE-luciferase, MG132-induced, luminescence 8 h; active compounds read low; activity change, negative = inhibition, % at 7.5 µM (by protocol); 300,000 compounds, 0.77% hits; AID 2098;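 active = more than half of replicate wells show activity change below -50%, luminescence cut by over half; inconclusive = some wells, but at most half, below -50%; inactive = no replicate well below -50%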;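 note: luciferase reports HSF-1 transcriptional activity via heat shock element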
AHR act: activators of human aryl hydrocarbon receptor; 320,000 compounds, 2.5% hits; AHR-responsive luciferase reporter cells, luminescence; activation, % at 5 µM; in the data active = activation above about 47%
A number is an active result.

Results for CNC(=S)N/N=C(\C)c1ccc2c(c1)OCO2 ?
STAT3 act: inactive; PERK inhibitor: inactive; Hsp70 act: inactive; PolyA inhibitor: inactive; HSF1 inh: inactive; AHR act: 72.1

How did Cc1[nH]c2ccccc2c1/C=N/NC(=O)c1cc(-c2ccccc2)n[nH]1 do in these assays?
PERK inhibitor: inactive; PolyA inhibitor: inactive; HSF1 inh: inactive; AHR act: 59.4

Results for Cc1ccccc1CSc1nnc(C)n1N ?
STAT3 act: inactive; PERK inhibitor: inactive; Hsp70 act: inactive; PolyA inhibitor: inactive; HSF1 inh: inactive; AHR act: inactive

Results for O=C(c1cc2cc(F)ccc2[nH]1)N1CCCC(Nc2ccc(F)cc2)C1 (configuration not stated) ?
PolyA inhibitor: inactive; HSF1 inh: inactive; AHR act: 63

What do the screens show for `O=C(NCCc1ccccc1)c1ccc2c(c1)OCCO2`?
PolyA inhibitor: inactive; HSF1 inh: -66; AHR act: inactive

What do the screens show for `CN(C)C(CNC(=O)c1c(F)cccc1Cl)c1ccco1` (configuration not stated)?
PolyA inhibitor: inactive; HSF1 inh: inactive; AHR act: inactive

How did COc1cccc2oc3cc(C#CC4(O)CCCCC4)ccc3c(=O)c12 do in these assays?
PolyA inhibitor: inactive; HSF1 inh: inactive; AHR act: inactive

Results for CCc1nnc(NC(=O)c2cc(-c3ccccn3)nc3ccc(Br)cc23)s1 ?
PolyA inhibitor: inactive; HSF1 inh: inactive; AHR act: 49

How did COc1ccc(OC)c(Nc2nc(-c3sc(NC(=O)CC(C)C)nc3C)cs2)c1 do in these assays?
STAT3 act: inactive; PERK inhibitor: inactive; Hsp70 act: inactive; PolyA inhibitor: inactive; HSF1 inh: inactive; AHR act: 73.4

How did Cc1ccc2nc(/C(C#N)=C\c3ccc([N+](=O)[O-])o3)[nH]c2c1 do in these assays?
STAT3 act: inactive; PERK inhibitor: inactive; Hsp70 act: inactive; HSF1 inh: inconclusive; AHR act: inactive

What do the screens show for `O=C(NNc1nc2ccccc2s1)c1ccc(F)cc1`?
STAT3 act: inactive; PERK inhibitor: inactive; Hsp70 act: inactive; PolyA inhibitor: inactive; AHR act: 54

How did CCOc1ccc(C(=O)Nc2cccc3cccnc23)cc1 do in these assays?
PolyA inhibitor: inactive; HSF1 inh: inactive; AHR act: 52

What do the screens show for `Fc1cccc2sc(Nc3nc4cc5c(cc4s3)OCCO5)nc12`?
STAT3 act: inactive; PERK inhibitor: inactive; Hsp70 act: inactive; PolyA inhibitor: inactive; HSF1 inh: inactive; AHR act: 60

Results for COc1ccccc1NC(=O)Nc1cc(NC(=O)Nc2ccccc2OC)c(C)nc1C ?
STAT3 act: inactive; PERK inhibitor: inactive; Hsp70 act: inactive; PolyA inhibitor: inactive; HSF1 inh: inactive; AHR act: 49.1

Results for COc1ccc(CN2CCNC(=O)C2CC(=O)N(C)CC2CCOCC2)cc1C (configuration not stated) ?
PolyA inhibitor: inactive; HSF1 inh: inactive

Results for CCOCCCn1c(=S)[nH]c2cc(C(=O)NCC(OC)OC)ccc2c1=O ?
STAT3 act: inactive; PERK inhibitor: inactive; Hsp70 act: inactive; PolyA inhibitor: inactive; HSF1 inh: inactive; AHR act: inactive

How did Cc1cccnc1NC(=O)C(C)N1C(=O)c2ccccc2C1=O (configuration not stated) do in these assays?
PERK inhibitor: inactive; PolyA inhibitor: inactive; HSF1 inh: inactive; AHR act: 65.7

What do the screens show for `COc1ccc(Oc2cn[nH]c2-c2ccc(OCC(=O)NN)cc2O)cc1`?
PolyA inhibitor: inactive; HSF1 inh: inactive; AHR act: 58.3

How did CC(OC(=O)Cc1c[nH]c2ccccc12)C(=O)NC1CCCCC1C (configuration not stated) do in these assays?
AHR act: inactive

Results for O=C(NC(=O)c1cccc(F)c1)OC[C@@H]1CCCN2CCCC[C@H]12 ?
STAT3 act: inactive; PERK inhibitor: inactive; Hsp70 act: inactive; PolyA inhibitor: inactive; HSF1 inh: -77.7; AHR act: inactive

How did Brc1ccc2[nH]c3c(NCc4ccccn4)ncnc3c2c1 do in these assays?
PERK inhibitor: inactive; PolyA inhibitor: inactive; HSF1 inh: inactive; AHR act: 78

How did CCC(=O)Nc1sc2c(c1C#N)CCCCC2 do in these assays?
STAT3 act: inactive; PERK inhibitor: inactive; Hsp70 act: inactive; PolyA inhibitor: inactive; HSF1 inh: inactive; AHR act: inactive

Results for Cc1cccc(-c2c3c(=O)n(C)c(=O)n(C)c3c3cccnn23)c1 ?
STAT3 act: inactive; PERK inhibitor: inactive; Hsp70 act: inactive; PolyA inhibitor: inactive; HSF1 inh: inactive; AHR act: 59.8

What do the screens show for `CCC1CCCCN1C(=O)c1sc2ncnc(N(CC)CC)c2c1C` (configuration not stated)?
STAT3 act: inactive; PERK inhibitor: inactive; Hsp70 act: inactive; PolyA inhibitor: inactive; HSF1 inh: inactive; AHR act: 59

What do the screens show for `Fc1ccc2[nH]c3c(NCCN4CCOCC4)ncnc3c2c1`?
STAT3 act: inactive; PERK inhibitor: inactive; Hsp70 act: inactive; PolyA inhibitor: inactive; HSF1 inh: inactive; AHR act: 75

What do the screens show for `COC(=O)/C(=C/c1c[nH]c2ccccc12)NC(C)=O`?
STAT3 act: inactive; PERK inhibitor: inactive; Hsp70 act: inactive; PolyA inhibitor: inactive; HSF1 inh: inactive; AHR act: inactive

What do the screens show for `Cc1[nH]n(-c2ccccc2)c(=O)c1C(C[N+](=O)[O-])c1ccccc1Cl` (configuration not stated)?
STAT3 act: inactive; PERK inhibitor: inactive; Hsp70 act: inactive; PolyA inhibitor: inactive; HSF1 inh: inactive; AHR act: 68.2

What do the screens show for `CC(=O)Nc1ccc(CN2CCCC(C(=O)c3cccc(C(F)(F)F)c3)C2)cc1` (configuration not stated)?
STAT3 act: inactive; PERK inhibitor: inactive; Hsp70 act: inactive; PolyA inhibitor: inactive; HSF1 inh: inactive; AHR act: inactive

How did COc1ccc(OC(C)C(=O)NC2CCCCCC2)cc1 (configuration not stated) do in these assays?
PolyA inhibitor: inactive; HSF1 inh: inactive; AHR act: inactive

What do the screens show for `COCCNC(=O)CN(C(=O)CCC(=O)Nc1ccccn1)c1ccccc1F`?
STAT3 act: inactive; PERK inhibitor: inactive; Hsp70 act: inactive; PolyA inhibitor: inactive; AHR act: inactive

How did CC(=O)c1c(C)n([O-])c2ccc(C)cc2[n+]1=O do in these assays?
STAT3 act: inactive; PERK inhibitor: inactive; Hsp70 act: inactive; PolyA inhibitor: inactive; HSF1 inh: inactive; AHR act: 59.6

How did CN1CCN(c2ccccc2NC(=O)c2ccc(-c3ccc(Cl)c(Cl)c3)o2)CC1 do in these assays?
PolyA inhibitor: inactive; HSF1 inh: inactive; AHR act: 63.4

Results for Cc1cc(C)n2nc(SCCOc3ccccc3F)nc2n1 ?
STAT3 act: inactive; PERK inhibitor: inactive; Hsp70 act: inactive; PolyA inhibitor: inactive; HSF1 inh: inactive; AHR act: inactive

What do the screens show for `CCOc1ccc(CNS(=O)(=O)c2cccs2)cc1OCC`?
PolyA inhibitor: inactive; HSF1 inh: inactive; AHR act: inactive
